Assays:
[1] = Cytotoxicity against mouse RAW264.7 cells assessed as cell viability at 100 ug/ml by MTT assay; format: cell-based; conditions: read-out: Activity
Summary of the method: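 Compounds tested at 100 μg/mL on RAW 264.7 cells seeded at 2×10^5 cells/well. Cells were co-stimulated with LPS (1 μg/mL) for 24 h at 37 °C. Viability of the remaining cells after supernatant removal was measured by MTT colorimetric assay.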

RAW264.7 = test: Antiinflammatory activity in mouse RAW264.7 cells assessed as reduction in LPS-induced NO production incubated for 24 hrs by Griess reagent based assay; format: functional, cell-based; conditions: RAW264.7, 24 h
Summary of the method: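 RAW 264.7 cells seeded at 2×10^5 cells/well and held 24 h at 37 °C, 5% CO2. Cells treated with or without compounds at various concentrations plus LPS (1 μg/mL) for 24 h. Nitrite in cell-free supernatant read by Griess reaction (sulfanilamide/phosphoric acid, N-1-naphthylethylenediamine) at 540 nm against a NaNO2 standard curve. L-NMMA served as positive control. IC50 reported.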

SMILES	viability at 100 ug/ml [1] [%]	IC50 (RAW264.7) [µM]
C/C=C(\C)C(=O)O[C@@H]1[C@H](O)[C@@H](OC(=O)C(C)CC)[C@@H](O)[C@H](OC(=O)/C(=C/C)CO)[C@H]1OC(=O)/C(=C/C)CO (some centres not stated)	> 85	20.3
C/C=C(\CO)C(=O)O[C@@H]1[C@@H](O)[C@H](OC(=O)/C(=C/C)CO)[C@H](OC(=O)C(C)CC)[C@@H](O)[C@H]1OC(=O)C(C)CC (some centres not stated)	> 85	95.6
C/C=C(\C)C(=O)O[C@@H]1[C@H](O)[C@@H](OC(=O)C(C)CC)[C@@H](OC(=O)/C(=C/C)CO)[C@H](O)[C@H]1OC(=O)/C(=C/C)CO (some centres not stated)	> 85	7.1
C/C=C(\C)C(=O)O[C@@H]1[C@@H](O)[C@@H](OC(=O)C(C)CC)[C@H](OC(=O)/C(=C/C)CO)[C@@H](OC(=O)/C(=C/C)CO)[C@@H]1O (some centres not stated)	> 85	124
C/C=C(\CO)C(=O)O[C@H]1[C@H](OC(=O)C(C)CC)[C@H](O)[C@@H](OC(=O)C(C)CC)[C@@H](O)[C@@H]1OC(=O)/C(=C/C)CO (some centres not stated)	> 85	62.9
C/C=C(\C)C(=O)O[C@@H]1[C@H](O)[C@@H](O)[C@@H](OC(=O)/C(C)=C/C)[C@H](OC(=O)/C(=C/C)CO)[C@H]1OC(=O)/C(=C/C)CO	> 85	56.7
